Source: PubChem BioAssay AID493238 (Broad Institute, 2011)
Several values for one entry are separate records, joined by “and”; a condition that tells them apart may be missing. Equal entries are not always repeated. Activity calls are given as the source filed them.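 How the source made its calls: active means VEGF mRNA rise whose fitted curve reaches 40% activation within the highest concentration tested on that sample; inactive means the rest, including effects opposite to expected.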

System: not listed separately
Assay: VEGF mRNA induction in U2OS cells, dose response, orthogonal assay for HIF pathway activator project, cell-based, RT-PCR, dry powder, set 2 (AID 493238)
Conditions: U2OS VEGF mRNA induction, RT-PCR; at 38 µM (top of the series)
Procedure, shortened: (§1)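 Material: U2OS human osteosarcoma cells | Input: 2,000 U2OS cells per well | Doses: Compound dose series, pinned in duplicate | Incubation: 24 h pre-growth at 37 °C, 24 h compound treatment | Technique: Duplex TaqMan RT-qPCR (FAM VEGF-A, VIC beta-actin), 40 cycles, post-lysis | Controls: DMSO negative control | Replicates: Duplicate compound pinning per dose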

Row | Structure (SMILES) | activation
1 | O=C(NCCN1CCCCC1)c1cc(-c2ccccc2)on1 | -5.63% (inactive)
2 | Cn1c(NC(=O)c2cc(-c3ccccc3)on2)nc2ccccc21 | -9.2% (inactive)
3 | O=C(Nc1nnc(-c2ccccc2)s1)c1cc(-c2ccccc2)on1 | -3.69% (inactive)
4 | O=C(c1cc(-c2ccccc2)on1)N1CCc2cccnc21 | 5.33% (inactive)
5 | O=C(Nc1ccc2ccccc2n1)c1cc(-c2ccccc2)on1 | 4.54% (inactive)
6 | Cc1cccc(NC(=O)c2cc(-c3ccccc3)on2)n1 | 16.6% (inactive)
7 | O=C(Nc1nc(-c2ccccc2)cs1)c1cc(-c2ccccc2)on1 | -5.33% (inactive)
8 | O=C(Nc1nc2ccccc2s1)c1cc(-c2ccccc2)on1 | 18.7% (inactive)
9 | O=C(c1cc(-c2ccccc2)on1)N1CCC(N2CCCC2)CC1 | 13.9% (inactive)
10 | Cc1cccc(CNC(=O)c2cc(-c3ccccc3)on2)c1 | 8.64% (inactive)
11 | Cc1ccc(CNC(=O)c2cc(-c3ccccc3)on2)cc1 | 8.66% (inactive)
12 | O=C(c1cc(-c2ccccc2)on1)N1CCC(CO)CC1 | 9.68% (inactive)
13 | Cc1ccc(NC(=O)c2cc(-c3ccccc3)on2)cn1 | 4.7% (inactive)
14 | O=C(NCC1CCCCC1)c1cc(-c2ccccc2)on1 | -2.71% (inactive)
15 | O=C(Nc1ncc(-c2ccccc2)o1)c1cc(-c2ccccc2)on1 | -1.45% (inactive)
16 | CN(C)CCNC(=O)c1cc(-c2ccccc2)on1 | 5.67% (inactive)
17 | Cc1ccccc1CNC(=O)c1cc(-c2ccccc2)on1 | 35.3% (inactive)
18 | O=C(NCc1ccccc1)c1cc(-c2ccccc2)on1 | -10.1% (inactive)
19 | O=C(c1cc(-c2ccccc2)on1)N1CCC(N2CCOCC2)CC1 | 2.34% (inactive)
20 | O=C(NC1Cc2ccccc2C1)c1cc(-c2ccccc2)on1 | 2.5% (inactive)
21 | O=C(Nc1cnc2ccccc2c1)c1cc(-c2ccccc2)on1 | -1.59% (inactive)
22 | CN1CCN(C(=O)c2cc(-c3ccccc3)on2)CC1 | 5.56% (inactive)

System: U2OS VEGF mRNA induction, RT-PCR
Assay: as above
Conditions: not given
Procedure, shortened: as §1

Row | Structure (SMILES) | AC40
23 | c1ccc(-c2nnc(-c3ccccn3)nc2N2CCN(c3ccncc3)CC2)cc1 | 2.12 µM
24 | c1ccc(-c2nnc(Nc3nc(-c4ccccn4)nnc3-c3ccccc3)s2)cc1 | 1.3 µM
25 | Oc1ccc(CNC2CCc3ccccc32)c2cccnc12 (stereo not drawn) | 35.1 µM
26 | c1ccc(-c2nnc(-c3ccccn3)nc2NCCN2CCOCC2)cc1 | 8.15 µM
27 | O=C(NCCCN1CCOCC1)c1cc(-c2ccccc2)on1 | 23 µM
28 | c1ccc(-c2nnc(-c3ccccn3)nc2NCc2cccnc2)cc1 | 2.84 µM
29 | CC(C)(C)CCNc1nc(-c2ccccn2)nnc1-c1ccccc1 | 0.768 µM and 0.974 µM
30 | CC(Nc1nc(-c2ccccn2)nnc1-c1ccccc1)c1ccccc1 (stereo not drawn) | 1.37 µM
31 | Oc1ccc(CNC2Cc3ccccc3C2)c2cccnc12 | 10.7 µM
32 | C[C@H](Nc1nc(-c2ccccn2)nnc1-c1ccccc1)C1CCCCC1 | 1.39 µM
33 | Oc1ccc(CN2CCc3ccccc3C2)c2cccnc12 | 5.31 µM and 5.35 µM
34 | c1ccc(-c2nnc(-c3ccccn3)nc2NCCc2ccccn2)cc1 | 5.54 µM
35 | N#CC1(c2ccccc2)CCN(Cc2ccc(O)c3ncccc23)CC1 | 28.3 µM
36 | O=C(c1cc(-c2ccccc2)on1)N1CCN(c2ccncc2)CC1 | > 38 µM (inactive)
37 | Cn1c(-c2ccccc2)cnc1Nc1nc(-c2ccccn2)nnc1-c1ccccc1 | 3.33 µM
38 | CN(C)c1nc(-c2ccccn2)nnc1-c1ccccc1 | 8.23 µM
39 | c1ccc(-c2cnc(Nc3nc(-c4ccccn4)nnc3-c3ccccc3)s2)cc1 | 0.4 µM
40 | Cc1cccc(Nc2nc(-c3ccccn3)nnc2-c2ccccc2)n1 | 2.98 µM
41 | Cc1ccc(CNc2nc(-c3ccccn3)nnc2-c2ccccc2)cc1 | 0.892 µM
42 | c1ccc(-c2nnc(-c3ccccn3)nc2NCc2ccccn2)cc1 | 4.53 µM
43 | c1ccc(-c2nnc(-c3ccccn3)nc2NCCCN2CCOCC2)cc1 | 6.5 µM
